Source: PubChem
WT yeast gro inh = growth inhibition of WT yeast, mitochondrial fusion screen | mitochondrial fusion phenotypic screen, WT strain | inhibition, % at 10 µM | 190,000 compounds, 2.1% hits | AID 1362; in the data active = inhibition above about 58%; tested in S. cerevisiae
L major viab = Leishmania major promastigote growth inhibition. Leishmania major promastigotes, resazurin fluorescence viability. inhibition, % at 10 µM. 200,000 compounds, 9% hits. AID 1063;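 note: promastigotes grown with compound for 44 hours at 28 °C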
Diaph inh CS = inhibits diaphorase or chemically oxidizes, flagging diaphorase assay artifacts; AID 1217; 190,000 compounds, 0.69% hits; inhibition, % at 20 µM; diaphorase resazurin-to-resorufin fluorescence, NADH, 16 min; bacterial (C. kluyveri) enzyme, not human;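 active = primary screen inhibition at 20 µM above a set limit, cut at about 50% in these data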
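Assay system: diaphorase enzyme from Clostridium kluyveri; Input: enzyme working solution with 0.14 U/mL diaphorase; Timing: 16 min at room temperature; Technique: resorufin fluorescence, excitation 544 nm, emission 590 nm; Benchmarks: positive control minus NADH, DMSO neutral control.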
G6PDH CS = inhibits Leuconostoc G6PDH, flagging false hits in G6PDH-based assays. Purified L. mesenteroides G6PDH, diaphorase/resazurin coupled fluorescence, 45 min. inhibition, % at 5 µM. 200,000 compounds, 0.12% hits
Diaphorase act = counter-screen for diaphorase-based assays: diaphorase activators and chemical reducers; Diaphorase/resazurin coupled assay, resorufin fluorescence, 16 min; active compounds read high; 1 = vehicle wells, 0 = NADH-free wells; activation factor at 20 µM; 190,000 compounds, 0.005% hits;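 active = diaphorase activity raised at least twofold by the compound at 20 µM; inactive = activation factor below 2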
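Measured by – red resorufin fluorescence at 544/590 nm excitation/emission · Test system – Clostridium kluyveri diaphorase, purified enzyme · Incubation – reaction time 16 min, room temperature · Buffer or medium – 50 mM HEPES pH 7.4 with 4.542 mM MgCl2, 0.005% Tween 20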
Lmaj promast 1uM = L. major promastigote growth inhibition, 1 uM repeat | shares compounds with L major viab | resazurin fluorescence, 48 h | inhibition, % at 1 µM | 1,100 compounds, 13% hits;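 active = inhibition above about 50% in both repeat tests, limit read from the data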
Hits are given with their value; – = inactive; · = no result given. Only some compounds are listed: those with a hit (about 11% of all), similar ones and a draw of the others. Cut-off read from the data, not from the text of the source, unless noted: active = inhibition above about 50%; inactive = the rest.

SMILES	WT yeast gro inh	L major viab	Diaph inh CS	G6PDH CS	Diaphorase act	Lmaj promast 1uM
CNC(=O)C(=O)NCC1OCCN1S(=O)(=O)c1ccc2c(c1)OCCO2 (centres undefined)	–	–	–	–	–	·
Cc1ccc(C2=NN(CCC(=O)NCc3ccc4c(c3)OCO4)C(=O)CC2)cc1	–	–	–	–	–	·
COC(=O)CN1C(c2ccc(Cl)cc2)=Nc2ccc(Cl)cc2C1c1ccccc1 (centres undefined)	82	65	–	–	–	–
N#CC1=C(c2ccccc2)/C(=C/c2ccccc2)OC1=O	–	92	–	–	–	–
CCCCN1C2CCCC1CC(NC(=O)C1CCCCC1)C2 (centres undefined)	–	88	–	–	–	–
CCOC(=O)c1oc2ccccc2c1CN1CCN(C)CC1	–	–	–	–	–	·
CN(c1ccccc1)S(=O)(=O)c1cc(C(=O)N2CCN(c3ccccn3)CC2)ccc1Cl	–	90	–	–	–	–
CCOC(=O)c1nnn(-c2nonc2N)c1COc1c(C=O)cccc1OC	–	98	–	–	–	–
COC(=O)c1cc(C)sc1NC(=O)C1CC(=O)NN1Cc1ccccc1 (centres undefined)	–	95	–	–	–	–
Cc1cc(C)c2cc(C)c3nnc(SCC(=O)NCc4ccc5c(c4)OCO5)n3c2c1	–	–	–	–	–	·
CN1CCC(C2(O)c3ccccc3CSc3sccc32)CC1 (centres undefined)	–	67	–	–	–	–
CCc1cccc(NC(=O)Cn2cc(C=O)c3ccccc32)c1	–	–	–	–	–	·
C#CCNC(=O)C1=C[C@H](C2CCCCC2)C[C@H](OCCCCO)O1	–	–	–	–	–	·
CN(C)c1nc(-c2ccccn2)nnc1-c1ccccc1	61	100	–	–	–	74
COc1ccc2cc3[n+](cc2c1OC)CCc1cc2c(cc1-3)OCO2	–	100	–	–	–	76
Cc1ccc(S(=O)(=O)NC(N)=NCCc2ccc(Cl)cc2)cc1C	–	51	–	–	–	–
O=C(O)CCC(=O)Nc1ccc(N2CCCCCC2)cc1	–	97	–	–	–	94
C#CCn1cc(/C=N/NC(=O)c2cc3ccccc3o2)c2ccccc21	–	–	–	–	–	·
COC(=O)C(C)NC(=O)c1ccc(C(C)(C)C)cc1 (centres undefined)	–	–	–	–	–	·
Nc1nsc2ccccc12	–	100	–	–	–	95
Cc1ccc(/C=C(\NC(=O)c2ccccc2)C(=O)OCc2ccccc2)cc1	–	63	–	–	–	–
Cc1cncn1CCc1nc2c3ccccc3nc(=S)n2[nH]1	·	–	·	·	·	·
Cc1ccc(NC(=S)Nc2cccc3cnccc23)cc1	–	–	–	–	–	·
Cc1ccc(S(=O)(=O)N2CCN(C(=O)CC3CCCC3)CC2)cc1	–	–	–	–	–	·
N#C/C(=C\c1cn(CCOc2ccccc2)c2ccccc12)C(=O)NCc1cccs1	–	55	–	–	–	–
SMILES	WT yeast gro inh	L major viab	Diaph inh CS	G6PDH CS	Diaphorase act	Lmaj promast 1uM
CCOc1ccc(CN2CCN(S(=O)(=O)c3ccc(NC(C)=O)cc3)CC2)cc1	–	–	–	–	–	·
CCOc1cc(S(=O)(=O)NC2CCCC2)ccc1Cl	–	–	–	–	–	·
O=C(Nc1ccc(S(=O)(=O)N2CCOCC2)cc1)c1ccc(Cl)cc1	–	·	·	·	·	·
CNC(=S)N(CCc1cccc(C)c1)Cc1cc2cc(OC)c(OC)cc2[nH]c1=O	–	–	–	–	–	·
Nn1c(-c2ccccc2Cl)nnc1-c1ccccc1Cl	–	76	–	–	–	–
O=[N+]([O-])c1ccc(NNC(=S)Nc2ccc(F)cc2)cc1	–	101	–	–	–	79
Cc1cc(-c2ccccc2)nc(N/N=C/c2cccnc2)n1	–	–	–	–	–	·
Nc1c(-c2ccccc2)c(CN2CCOCC2)nn1-c1ccc(C(=O)O)cc1	–	66	–	–	–	–
COc1cccc(CNC(=O)C2CCN(S(=O)(=O)N3CCC4(CC3)OCCO4)CC2)c1	–	–	–	–	–	·
Cc1ccc(C2=NNC(=O)C(c3ccc(Cl)cc3)C2)cc1 (centres undefined)	–	70	–	–	–	–
